Reference: publication PMC5884014 (Neoplasia (New York, N.Y.), 2017)

Legend:
LS174T = experiment: Cytotoxicity assay; type: cell-based, human; details: 72 h
HT-29 = experiment: Cytotoxicity assay; type: cell-based, human
LoVo = experiment: Cytotoxicity assay; type: cell-based, human; details: 72 h
RKO-E6 = experiment: Cytotoxicity assay; type: cell-based, human; details: RKO-E6 (p53-KO), 72 h
SW620 = experiment: Cytotoxicity assay; type: cell-based, human
H3347 = experiment: Cytotoxicity assay; type: cell-based, human; details: H3347, 72 h
DLD-1 = experiment: Cytotoxicity assay; type: cell-based, human
RKO = experiment: Cytotoxicity assay; type: cell-based, human; details: 72 h
HCT116 = experiment: Cytotoxicity assay; type: cell-based, human
FHC = experiment: Cytotoxicity assay; type: cell-based, human; details: 72 h
Colo205 = experiment: Cytotoxicity assay; type: cell-based, human
Caco-2 = experiment: Cytotoxicity assay; type: cell-based; details: Homo sapiens, Caco-2, 72 h
[1] = Toxicology examination: serum biochemistry; type: in vivo; details: ICR mice, 5-FU 50 mg/kg i.p., SL-1 30, oxaliplatin 7.5, cisplatin 7.5 mg/kg i.v.
[2] = tested on: pGL4-WT and pGL4-MT luciferase reporters in RKO cells; experiment: Luciferase reporter assay; type: cell-based, human; details: SL-1 for 2 h
[3] = Toxicology examination: histopathology of kidney and liver; type: in vivo; details: ICR mice
pEGFP-N1 plasmid DNA = experiment: Alkaline agarose gel shift assay; type: biochemical; details: 37°C, 2 h
RKO cells [4] = experiment: Annexin V staining assay; type: cell-based, human
RKO xenografts = experiment: Anticancer activity in xenograft mouse model; type: in vivo, nude mice
RKO cells [5] = experiment: Comet and modified comet assays; type: cell-based, human; details: 24 h, SL-1 0.75 μM, 5-FU […], alone or combined
Outline: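 RKO cells were exposed to the test compound and/or 5-FU for 24 h and then processed by comet assay. The read-out was tail moment, reported as means ± SD (n = 3) and compared by Student's t test. Synergy on tail moment was expressed as a combination index (CI).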

[6] = Toxicology examination: complete blood counts; type: in vivo; details: ICR mice, 5-FU 50 mg/kg i.p., SL-1 30, oxaliplatin 7.5, cisplatin 7.5 mg/kg i.v.
CRC cell lines = experiment: Cytotoxicity, panel of CRC cell lines; type: cell-based; details: Homo sapiens, read-out: IC50 values in CRC cell lines
[7] = tested on: breast carcinoma MX-1 xenografts; details: cited from earlier work
[8] = FHC normal fetal colonic epithelial cells

Compound: N.N.[Cl][Pt][Cl] [Cisplatin, cisplatin]
- IC50 (LS174T; LS174T (p53-WT)): 8.48 ± 2.74 µM
- IC50 (HT-29; HT-29 (p53-MT), 72 h): 5.99 ± 1.22 µM
- IC50 (LoVo; LoVo (p53-WT)): 6.38 ± 2.18 µM
- IC50 (RKO-E6): 24.8 ± 7.71 µM
- IC50 (SW620; SW620 (p53-MT), 72 h): 0.91 ± 0.27 µM
- IC50 (H3347): 12.2 ± 0.64 µM
- IC50 (DLD-1; DLD-1 (p53-MT), 72 h): 29.6 ± 6.42 µM
- IC50 (RKO; RKO (p53-WT)): 26.3 ± 3.28 µM
- IC50 (HCT116; HCT116 (p53-WT), 72 h): 3.42 ± 0.36 µM
- IC50 (FHC; [8]): 21 ± 2.03 µM
- IC50 (Colo205; Colo205 (p53-WT), 72 h): 11.1 ± 1.27 µM

Compound: CCc1c2c(nc3ccc(OC(=O)N4CCC(N5CCCCC5)CC4)cc13)-c1cc3c(c(=O)n1C2)COC(=O)[C@]3(O)CC [Irinotecan, irinotecan]
- IC50 (LS174T; Homo sapiens, LS174T): 1.36 ± 0.33 µM
- IC50 (Caco-2): 21.3 ± 7.34 µM
- IC50 (HT-29; Homo sapiens, HT-29, 72 h): 4.19 ± 0.29 µM
- IC50 (LoVo; Homo sapiens, LoVo): 9.69 ± 1.68 µM
- IC50 (SW620; Homo sapiens, SW-620, 72 h): 0.32 ± 0.1 µM
- IC50 (H3347; Homo sapiens): 2.93 ± 0.68 µM
- IC50 (DLD-1; Homo sapiens, DLD-1, 72 h): 1.72 ± 0.35 µM
- IC50 (RKO; Homo sapiens, RKO): 2.63 ± 1.05 µM
- IC50 (HCT116; Homo sapiens, HCT-116, 72 h): 1.38 ± 0.49 µM
- IC50 (FHC; Homo sapiens, FHC): > 100 µM
- IC50 (Colo205; Homo sapiens, COLO 205, 72 h): 2.49 ± 0.48 µM

Compound: O=C1[O][Pt]2([NH][C@@H]3CCCC[C@H]3[NH]2)[O]C1=O [Oxaliplatin, oxaliplatin]
- IC50 (LS174T; LS174T (p53-WT)): > 50 µM
- IC50 (HT-29; HT-29 (p53-MT), 72 h): 1.92 ± 0.81 µM
- IC50 (LoVo; LoVo (p53-WT)): 1.65 ± 0.21 µM
- ALP ([1]; 2 days): 498.33 ± 63.91 U/l
- ALT ([1]; 2 days): 28.00 ± 1.73 U/l
- AST ([1]; 2 days): 76.67 ± 16.47 U/l
- BUN ([1]; 2 days): 20.27 ± 3.32 mg/dL
- CRE ([1]; 2 days): 0.27 ± 0.06 mg/dL
- GLU ([1]; 2 days): 153.67 ± 88.22 mg/dL
- ALP ([1]; 14 days): 245.5 ± 35.07 U/l
- BUN ([1]; 14 days): 21.35 ± 5.07 mg/dL
- CRE ([1]; 14 days): 0.13 ± 0.05 mg/dL
- GLU ([1]; 14 days): 268.25 ± 61.43 mg/dL
- GOT/AST ([1]; 14 days): 47.25 ± 7.13 U/l
- GPT/ALT ([1]; 14 days): 29.50 ± 5.74 U/l
- IC50 (RKO-E6): 10.3 ± 3.39 µM
- IC50 (SW620; SW620 (p53-MT), 72 h): 7.62 ± 3.12 µM
- IC50 (H3347): 2.55 ± 0.73 µM
- IC50 (DLD-1; DLD-1 (p53-MT), 72 h): 1.62 ± 0.06 µM
- IC50 (RKO; RKO (p53-WT)): 0.62 ± 0.02 µM
- IC50 (HCT116; HCT116 (p53-WT), 72 h): 1.78 ± 0.11 µM
- IC50 (FHC; [8]): 19.7 ± 2.21 µM
- IC50 (Colo205; Colo205 (p53-WT), 72 h): 2.26 ± 0.78 µM

Compound: Cc1cc(NNC(=O)Nc2ccc(N(CCCl)CCCl)cc2)c2cc3c(cc2n1)OCO3 [SL-1, N-{4-[Bis(2-chloroethyl)amino]phenyl}-2-(6-methyl[1,3]-dioxolo[4,5-g]quinolin-8-yl)-hydrazinecarboxamide]
- inhibition of luciferase reporter activity, pGL4-WT vs pGL4-MT [2]: inhibited the reporter activity of pGL4-WT more effectively than that of pGL4-MT
- IC50 (LS174T; Homo sapiens, LS174T): 4.55 ± 1.01 µM
- IC50 (Caco-2): 5.49 ± 3.07 µM
- IC50 (HT-29; Homo sapiens, HT-29, 72 h): 0.53 ± 0.11 µM
- IC50 (LoVo; Homo sapiens, LoVo): 0.61 ± 0.03 µM
- liver histopathology ([3]; 2-day test): liver damage was insignificant
- kidney histopathology ([3]; 2 days after single dose): insignificant morphological injury in the kidney
- histopathological examination, overall ([3]; SL-1 30 mg/kg i.v.): no obvious nephrotoxicity or hepatotoxicity
- ALP ([1]; 2 days): 331.75 ± 27.94 U/l
- ALT ([1]; 2 days): 24.50 ± 2.17 U/l
- AST ([1]; 2 days): 49.00 ± 3.24 U/l
- BUN ([1]; 2 days): 23.05 ± 2.22 mg/dL
- CRE ([1]; 2 days): 0.20 ± 0.00 mg/dL
- GLU ([1]; 2 days): 466.50 ± 146.80 mg/dL
- ALP ([1]; 14 days): 231.00 ± 85.33 U/l
- BUN ([1]; 14 days): 20.05 ± 2.37 mg/dL
- CRE ([1]; 14 days): 0.17 ± 0.06 mg/dL
- GLU ([1]; 14 days): 219.75 ± 35.85 mg/dL
- GOT/AST ([1]; 14 days): 47.50 ± 1.29 U/l
- GPT/ALT ([1]; 14 days): 22.00 ± 8.04 U/l
- concentration that induced moderate levels of ICLs (pEGFP-N1 plasmid DNA): 0.05 µM
- IC50 (SW620; Homo sapiens, SW-620, 72 h): 0.14 ± 0.06 µM
- IC50 (H3347; Homo sapiens): 0.23 ± 0.03 µM
- IC50 (DLD-1; Homo sapiens, DLD-1, 72 h): 0.36 ± 0.07 µM
- mode of cell death (RKO cells [4]): primarily triggered apoptosis
- tumor suppression (RKO xenografts; RKO xenograft (Figure 6A), SL-1 30 mg/kg Q2D×7 i.v., oxaliplatin 7.5 mg/kg, 5-FU 50 mg/kg): 61.8%
- tumor growth suppression (RKO xenografts; RKO xenograft, nude mice, day 29, SL-1 30 mg/kg i.v. every other day 7 times): approximately 65%
- IC50 (RKO; Homo sapiens, RKO): 0.2 ± 0.08 µM
- IC50 (HCT116; Homo sapiens, HCT-116, 72 h): 0.34 ± 0.06 µM
- tail moment (RKO cells [5]): 5.4 ± 0.8 μm
- BASO ([6]; 2 days): 0.00 ± 0.00 10^9/l
- EO ([6]; 2 days): 0.09 ± 0.03 10^9/l
- HCT ([6]; 2 days): 38.32 ± 3.18%
- HGB ([6]; 2 days): 12.34 ± 1.35 g/dL
- LYMPH ([6]; 2 days): 3.55 ± 0.98 10^9/l
- MCH ([6]; 2 days): 15.88 ± 0.48 pg
- MCHC ([6]; 2 days): 25.86 ± 1.72 g/dL
- MCV ([6]; 2 days): 58.18 ± 3.66 fL
- MONO ([6]; 2 days): 0.05 ± 0.03 10^9/l
- NEUT ([6]; 2 days): 0.54 ± 0.20 10^9/l
- PLT ([6]; 2 days): 1742.40 ± 273.56 10^9/l
- RBC ([6]; 2 days): 7.80 ± 1.03 10^12/l
- WBC ([6]; 2 days): 4.81 ± 1.00 10^9/l
- BASO ([6]; 14 days): 0.01 ± 0.01 10^9/l
- EO ([6]; 14 days): 0.13 ± 0.05 10^9/l
- HCT ([6]; 14 days): 46.28 ± 2.32%
- HGB ([6]; 14 days): 13.36 ± 0.74 g/dL
- LYMPH ([6]; 14 days): 4.17 ± 1.28 10^9/l
- MCH ([6]; 14 days): 15.58 ± 0.47 pg
- MCHC ([6]; 14 days): 28.84 ± 0.57 g/dL
- MCV ([6]; 14 days): 53.96 ± 1.92 fL
- MONO ([6]; 14 days): 0.12 ± 0.15 10^9/l
- NEUT ([6]; 14 days): 1.08 ± 0.36 10^9/l
- PLT ([6]; 14 days): 838.80 ± 57.98 10^9/l
- RBC ([6]; 14 days): 8.60 ± 0.68 10^12/l
- WBC ([6]; 14 days): 5.50 ± 1.64 10^9/l
- IC50 (FHC; Homo sapiens, FHC): 71.5 ± 8.36 µM
- IC50 (CRC cell lines): 0.14 to 5.49 µM
- IC50 (Colo205; Homo sapiens, COLO 205, 72 h): 0.46 ± 0.1 µM
- growth of breast carcinoma MX-1 xenografts [7]: complete tumor remission
